# Experimental data from different studies.
# Compare with care: the assays were run in different laboratories. pIC50: −log10 of the molar value.
SMILES,cell line,assay,setting,measurement,value
N.N.[Cl][Pt][Cl],CD4,cell growth or viability,72 h,IC50,2.2 µg/mL
N.N.[Cl][Pt][Cl],SMMC-7721,"cell growth or viability, MTT",48 h,pIC50,5.19
N.N.[Cl][Pt][Cl],M109,"cell growth or viability, MTT",,pIC50,6.01
CC1=C(O)C(=O)C=C2C1=CC=C1[C@@]2(C)CC[C@@]2(C)[C@@H]3C[C@](C)(C(=O)O)CC[C@]3(C)CC[C@]12C,SMMC-7721,"cell growth or viability, MTT",20 µM,inhibition,70.6%
O=C(CC(=O)C(F)(F)F)C(F)(F)F,HL-60,"cell growth or viability, resazurin","72 h, dark",pIC50,< 4.00
COC(=O)[C@@H](N)CCCNC(N)=N[N+](=O)[O-],RAW264.7,"NO release, inhibitor, Griess","250 µM, LPS-stimulated",inhibition,54%
Nc1nc(N)c(CNCCc2ccccc2F)c(C2CC2)n1,Vero,"cell growth or viability, SRB",,pIC50,< 4.00
COc1ccc(/C=C/C(=O)c2c(O)cc(OC)cc2OC)cc1,SPCA1,"cell growth or viability, MTT",,pIC50,4.72
Nc1nc(N)c(CNCCc2cccc(Cl)c2)c(C2CC2)n1,Vero,"cell growth or viability, SRB",,pIC50,4.12
COc1cc(O)c(C(=O)/C=C/c2ccc(O)cc2)c(OC)c1,SPCA1,"cell growth or viability, MTT",,pIC50,4.60
COc1c(O)cc2oc3cc(O)c(CC=C(C)C)c(O)c3c(=O)c2c1CC=C(C)C,22Rv1,cell growth or viability,48 h,pIC50,4.71
COc1cc(O)c(C(=O)/C=C/c2ccccc2)c(OC)c1,SPCA1,"cell growth or viability, MTT",,pIC50,4.50
COc1cccc(CCNCc2c(N)nc(N)nc2C2CC2)c1,Vero,"cell growth or viability, SRB",,pIC50,5.14
C[C@H]1CN(c2ccncc2NC(=O)c2ccc(F)c(-c3c(F)cccc3F)n2)C[C@@H](N)[C@@H]1O,U-266,"cell growth or viability, thymidine uptake",,GI50,0.342 µM
